Measured values from ChEMBL document CHEMBL4041470, “Isolation, Structure Elucidation, and Absolute Configuration of Highly Oxygenated Germacranolides from Carpesium cernuum” (J Nat Prod, 2016).

The molecules below were run on A549 (assay: Cytotoxicity against human A549 cells assessed as reduction in cell viability after 72 hrs by MTT assay). Conditions: A549, 72 h.
Format: functional, cell-based
In short: (§1)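 Human cancer cells grown in 96-well plates and exposed for 72 h at 37 °C under 5% CO2. Survival rates read by MTT assay, with doxorubicin as positive control. IC50 reported as the mean of triplicate determinations.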
With `C/C=C(/C)C(=O)O[C@H]1[C@@H](O)[C@@H]2[C@H](OC(=O)[C@H]2COC)[C@@H](OC(=O)C(C)C)[C@@](C)(O)C(=O)CC[C@H]1C` the IC50 was > 100 µM.
With `C/C=C(/C)C(=O)O[C@@H]1[C@H]2OC(=O)[C@@H](COC)[C@@H]2[C@H](O)[C@H](OC(=O)CC(C)C)[C@H](C)CCC(=O)[C@]1(C)O` the IC50 was > 100 µM.
For `C=C1C(=O)O[C@H]2[C@H]1[C@H](O)[C@H](OC(=O)/C(C)=C\C)[C@H](C)CCC(=O)[C@](C)(O)[C@@H]2OC(=O)C(C)C`, the IC50 was 12.1 µM.
In the case of `C=C1C(=O)O[C@H]2[C@H]1[C@@H](O)[C@]1(O)O[C@@H](C[C@H]1C)C[C@](C)(O)[C@@H]2OC(=O)C(C)C`, the IC50 is reported as > 100 µM.
For `C=C1C(=O)O[C@H]2[C@H]1[C@H](O)[C@]1(O)O[C@@H](C[C@H]1C)C[C@](C)(O)[C@@H]2OC(=O)/C(C)=C\C`, the IC50 was > 100 µM.
`C=C1C(=O)O[C@H]2[C@H]1[C@H](OC(=O)C(C)C)C(=O)[C@H](C)CCC[C@](C)(O)[C@@H]2OC(=O)C(C)C` was tested, and the IC50 was 29.9 µM.
`C=C1C(=O)O[C@H]2[C@H]1[C@H](OC(=O)/C(C)=C\C)C(=O)[C@H](C)CCC[C@](C)(O)[C@@H]2OC(=O)C(C)C` (relative stereo) was tested, and the IC50 was 18.4 µM.
For `C=C1C(=O)O[C@H]2[C@H]1[C@@H](O)[C@]1(O)O[C@@H](C[C@H]1C)C[C@](C)(O)[C@@H]2OC(=O)/C(C)=C\C` (relative stereo), the IC50 was > 100 µM.
In the case of `C/C=C(/C)C(=O)O[C@H]1[C@@H](O)[C@@H]2[C@H](OC(=O)[C@H]2COC)[C@@H](OC(=O)/C(C)=C\C)[C@@](C)(O)C(=O)CC[C@H]1C` (relative stereo), the IC50 is reported as > 100 µM.
Molecule `C/C=C(/C)C(=O)O[C@H]1[C@@H](O)[C@@H]2[C@H](OC(=O)[C@H]2COC)[C@@H](OC(=O)C(C)CC)[C@@](C)(O)C(=O)CC[C@H]1C` (relative stereo) has an IC50 of 90.4 µM.
With `COc1cccc2c1C(=O)c1c(O)c3c(c(O)c1C2=O)C[C@@](O)(C(=O)CO)C[C@@H]3O[C@H]1C[C@H](N)[C@H](O)[C@H](C)O1` [DOXORUBICIN] the IC50 was 0.015 µM.

The molecules below were run on HCT-116 (assay: Cytotoxicity against human HCT116 cells assessed as reduction in cell viability after 72 hrs by MTT assay). Conditions: HCT-116, 72 h.
Format: functional, cell-based
In short: as §1
In the case of `C/C=C(/C)C(=O)O[C@H]1[C@@H](O)[C@@H]2[C@H](OC(=O)[C@H]2COC)[C@@H](OC(=O)C(C)C)[C@@](C)(O)C(=O)CC[C@H]1C`, the IC50 is reported as 49.6 µM.
In the case of `C/C=C(/C)C(=O)O[C@@H]1[C@H]2OC(=O)[C@@H](COC)[C@@H]2[C@H](O)[C@H](OC(=O)CC(C)C)[C@H](C)CCC(=O)[C@]1(C)O`, the IC50 is reported as 71.5 µM.
`C=C1C(=O)O[C@H]2[C@H]1[C@H](O)[C@H](OC(=O)/C(C)=C\C)[C@H](C)CCC(=O)[C@](C)(O)[C@@H]2OC(=O)C(C)C` showed an IC50 of 0.87 µM.
For `C=C1C(=O)O[C@H]2[C@H]1[C@@H](O)[C@]1(O)O[C@@H](C[C@H]1C)C[C@](C)(O)[C@@H]2OC(=O)C(C)C`, the IC50 was > 100 µM.
`C=C1C(=O)O[C@H]2[C@H]1[C@H](O)[C@]1(O)O[C@@H](C[C@H]1C)C[C@](C)(O)[C@@H]2OC(=O)/C(C)=C\C` gave an IC50 of 37.5 µM.
`C=C1C(=O)O[C@H]2[C@H]1[C@H](OC(=O)C(C)C)C(=O)[C@H](C)CCC[C@](C)(O)[C@@H]2OC(=O)C(C)C` gave an IC50 of 2.65 µM.
With `C=C1C(=O)O[C@H]2[C@H]1[C@H](OC(=O)/C(C)=C\C)C(=O)[C@H](C)CCC[C@](C)(O)[C@@H]2OC(=O)C(C)C` (relative stereo) the IC50 was 5.51 µM.
For `C=C1C(=O)O[C@H]2[C@H]1[C@@H](O)[C@]1(O)O[C@@H](C[C@H]1C)C[C@](C)(O)[C@@H]2OC(=O)/C(C)=C\C` (relative stereo), the IC50 was > 100 µM.
In the case of `C/C=C(/C)C(=O)O[C@H]1[C@@H](O)[C@@H]2[C@H](OC(=O)[C@H]2COC)[C@@H](OC(=O)/C(C)=C\C)[C@@](C)(O)C(=O)CC[C@H]1C` (relative stereo), the IC50 is reported as 36.4 µM.
`C/C=C(/C)C(=O)O[C@H]1[C@@H](O)[C@@H]2[C@H](OC(=O)[C@H]2COC)[C@@H](OC(=O)C(C)CC)[C@@](C)(O)C(=O)CC[C@H]1C` (relative stereo) gave an IC50 of 58 µM.
Molecule `COc1cccc2c1C(=O)c1c(O)c3c(c(O)c1C2=O)C[C@@](O)(C(=O)CO)C[C@@H]3O[C@H]1C[C@H](N)[C@H](O)[C@H](C)O1` [DOXORUBICIN] has an IC50 of 0.007 µM.

Each molecule was assayed on MDA-MB-231 (assay: Cytotoxicity against human MDA-MB-231 cells assessed as reduction in cell viability after 72 hrs by MTT assay). Conditions: MDA-MB-231, 72 h.
Format: functional, cell-based
In short: as §1
In the case of `C/C=C(/C)C(=O)O[C@H]1[C@@H](O)[C@@H]2[C@H](OC(=O)[C@H]2COC)[C@@H](OC(=O)C(C)C)[C@@](C)(O)C(=O)CC[C@H]1C`, the IC50 is reported as > 100 µM.
`C/C=C(/C)C(=O)O[C@@H]1[C@H]2OC(=O)[C@@H](COC)[C@@H]2[C@H](O)[C@H](OC(=O)CC(C)C)[C@H](C)CCC(=O)[C@]1(C)O` was tested, and the IC50 was > 100 µM.
`C=C1C(=O)O[C@H]2[C@H]1[C@H](O)[C@H](OC(=O)/C(C)=C\C)[C@H](C)CCC(=O)[C@](C)(O)[C@@H]2OC(=O)C(C)C` was tested, and the IC50 was 2.02 µM.
For `C=C1C(=O)O[C@H]2[C@H]1[C@@H](O)[C@]1(O)O[C@@H](C[C@H]1C)C[C@](C)(O)[C@@H]2OC(=O)C(C)C`, the IC50 was > 100 µM.
With `C=C1C(=O)O[C@H]2[C@H]1[C@H](O)[C@]1(O)O[C@@H](C[C@H]1C)C[C@](C)(O)[C@@H]2OC(=O)/C(C)=C\C` the IC50 was > 100 µM.
Molecule `C=C1C(=O)O[C@H]2[C@H]1[C@H](OC(=O)C(C)C)C(=O)[C@H](C)CCC[C@](C)(O)[C@@H]2OC(=O)C(C)C` has an IC50 of 7.48 µM.
For `C=C1C(=O)O[C@H]2[C@H]1[C@H](OC(=O)/C(C)=C\C)C(=O)[C@H](C)CCC[C@](C)(O)[C@@H]2OC(=O)C(C)C` (relative stereo), the IC50 was 7.53 µM.
For `C=C1C(=O)O[C@H]2[C@H]1[C@@H](O)[C@]1(O)O[C@@H](C[C@H]1C)C[C@](C)(O)[C@@H]2OC(=O)/C(C)=C\C` (relative stereo), the IC50 was > 100 µM.
For `C/C=C(/C)C(=O)O[C@H]1[C@@H](O)[C@@H]2[C@H](OC(=O)[C@H]2COC)[C@@H](OC(=O)/C(C)=C\C)[C@@](C)(O)C(=O)CC[C@H]1C` (relative stereo), the IC50 was > 100 µM.
`C/C=C(/C)C(=O)O[C@H]1[C@@H](O)[C@@H]2[C@H](OC(=O)[C@H]2COC)[C@@H](OC(=O)C(C)CC)[C@@](C)(O)C(=O)CC[C@H]1C` (relative stereo) was tested, and the IC50 was > 100 µM.
`COc1cccc2c1C(=O)c1c(O)c3c(c(O)c1C2=O)C[C@@](O)(C(=O)CO)C[C@@H]3O[C@H]1C[C@H](N)[C@H](O)[C@H](C)O1` [DOXORUBICIN] showed an IC50 of 0.13 µM.

What follows are molecules tested on BEL-7404 tumor cell line (assay: Cytotoxicity against human Bel7404 cells assessed as reduction in cell viability after 72 hrs by MTT assay). Conditions: BEL-7404, 72 h.
Format: functional, cell-based
In short: as §1
For `C/C=C(/C)C(=O)O[C@H]1[C@@H](O)[C@@H]2[C@H](OC(=O)[C@H]2COC)[C@@H](OC(=O)C(C)C)[C@@](C)(O)C(=O)CC[C@H]1C`, the IC50 was 71.7 µM.
In the case of `C/C=C(/C)C(=O)O[C@@H]1[C@H]2OC(=O)[C@@H](COC)[C@@H]2[C@H](O)[C@H](OC(=O)CC(C)C)[C@H](C)CCC(=O)[C@]1(C)O`, the IC50 is reported as 79 µM.
Work on `C=C1C(=O)O[C@H]2[C@H]1[C@H](O)[C@H](OC(=O)/C(C)=C\C)[C@H](C)CCC(=O)[C@](C)(O)[C@@H]2OC(=O)C(C)C` yielded an IC50 of 1.8 µM.
Molecule `C=C1C(=O)O[C@H]2[C@H]1[C@@H](O)[C@]1(O)O[C@@H](C[C@H]1C)C[C@](C)(O)[C@@H]2OC(=O)C(C)C` has an IC50 of 81.9 µM.
In the case of `C=C1C(=O)O[C@H]2[C@H]1[C@H](O)[C@]1(O)O[C@@H](C[C@H]1C)C[C@](C)(O)[C@@H]2OC(=O)/C(C)=C\C`, the IC50 is reported as 69.6 µM.
`C=C1C(=O)O[C@H]2[C@H]1[C@H](OC(=O)C(C)C)C(=O)[C@H](C)CCC[C@](C)(O)[C@@H]2OC(=O)C(C)C` showed an IC50 of 7.32 µM.
`C=C1C(=O)O[C@H]2[C@H]1[C@H](OC(=O)/C(C)=C\C)C(=O)[C@H](C)CCC[C@](C)(O)[C@@H]2OC(=O)C(C)C` (relative stereo) was tested, and the IC50 was 7.35 µM.
With `C=C1C(=O)O[C@H]2[C@H]1[C@@H](O)[C@]1(O)O[C@@H](C[C@H]1C)C[C@](C)(O)[C@@H]2OC(=O)/C(C)=C\C` (relative stereo) the IC50 was 56.4 µM.
`C/C=C(/C)C(=O)O[C@H]1[C@@H](O)[C@@H]2[C@H](OC(=O)[C@H]2COC)[C@@H](OC(=O)/C(C)=C\C)[C@@](C)(O)C(=O)CC[C@H]1C` (relative stereo) was tested, and the IC50 was 88.1 µM.
In the case of `C/C=C(/C)C(=O)O[C@H]1[C@@H](O)[C@@H]2[C@H](OC(=O)[C@H]2COC)[C@@H](OC(=O)C(C)CC)[C@@](C)(O)C(=O)CC[C@H]1C` (relative stereo), the IC50 is reported as 62.9 µM.
`COc1cccc2c1C(=O)c1c(O)c3c(c(O)c1C2=O)C[C@@](O)(C(=O)CO)C[C@@H]3O[C@H]1C[C@H](N)[C@H](O)[C@H](C)O1` [DOXORUBICIN] was tested, and the IC50 was 0.13 µM.
